Experiments:
[1] = Metabolic stability in Sprague-Dawley rat liver microsomes assessed as metabolic rate constant at 100 uM up to 180 mins by HPLC-UV analysis; conditions: 3 h
Mus musculus [2] = assay: Toxicity in C57BL/6 mouse assessed as effect on water intake at 677 to 2000 mg/kg, ig measured continuously during first 4 hrs, intermittently for following 24 hrs and occasionally thereafter for 14 consecutive days; type: organism-based; conditions: in vivo, po
Mus musculus [3] = assay: Toxicity in C57BL/6 mouse assessed as effect on food intake at 677 to 2000 mg/kg, ig measured continuously during first 4 hrs, intermittently for following 24 hrs and occasionally thereafter for 14 consecutive days; type: organism-based; conditions: in vivo, po
Mus musculus [4] = assay: Toxicity in C57BL/6 mouse assessed as macroscopic abnormalities of stomach at 677 to 2000 mg/kg, ig after 14 consecutive days; type: organism-based; conditions: in vivo, po
Mus musculus [5] = assay: Toxicity in C57BL/6 mouse assessed as macroscopic abnormalities of spleen at 677 to 2000 mg/kg, ig after 14 consecutive days; type: organism-based; conditions: in vivo, po
Mus musculus [6] = assay: Toxicity in C57BL/6 mouse assessed as histological abnormalities of heart at 2000 mg/kg, ig after 14 consecutive days by hematoxylin/eosin dye-based microscopic analysis; type: organism-based; conditions: in vivo, po
In short: (§1)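 Adult C57BL/6 mice, 12 weeks old, single intragastric doses of 0, 677, 1333 or 2000 mg/kg (n = 6 per dose, 3 male/3 female); behaviour and mortality observed over 14 days; liver, heart, lung and brain examined by HE staining at 2000 mg/kg.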

Mus musculus [7] = assay: Toxicity in C57BL/6 mouse assessed as histological abnormalities of lung at 2000 mg/kg, ig after 14 consecutive days by hematoxylin/eosin dye-based microscopic analysis; type: organism-based; conditions: in vivo, po, 336 h; in short: as §1
Mus musculus [8] = assay: Toxicity in C57BL/6 mouse assessed as histological abnormalities of liver at 2000 mg/kg, ig after 14 consecutive days by hematoxylin/eosin dye-based microscopic analysis; type: organism-based; conditions: in vivo, po, 336 h; in short: as §1
Mus musculus [9] = assay: Toxicity in C57BL/6 mouse assessed as histological abnormalities of brain at 2000 mg/kg, ig after 14 consecutive days by hematoxylin/eosin dye-based microscopic analysis; type: organism-based; conditions: in vivo, po, 336 h; in short: as §1
Mus musculus [10] = assay: Induction of cell proliferation in C57BL/6 mouse hippocampal neurons in CA1 region assessed as BrdU-incorporation at 0.5 uL/hr, icv for 7 days by immunohistochemical analysis (reference value: 3.2%); type: functional
Mus musculus [11] = assay: Induction of cell proliferation in C57BL/6 mouse hippocampal neurons in CA1 region assessed as BrdU-incorporation at 30 mg/kg, po administered via gavage for 7 days by immunohistochemical analysis (reference value: 2.3%); type: functional
In short: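 C57BL/6 mice, 12 weeks old, n = 6, individually housed beforehand without wheels. Compound gavaged 30 mg/kg/day for 7 days with daily IP BrdU 50 mg/kg; BrdU+ cells counted by immunohistochemistry per hippocampal volume; two-way ANOVA.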

[12] = Initial plasma concentration in Sprague-Dawley rat at 5 mg/kg, iv administered as single dose by LC-MS/MS analysis; type: ADME, organism-based
[13] = AUC (0 to t) in Sprague-Dawley rat at 5 mg/kg, iv administered as single dose by LC-MS/MS analysis; type: ADME, organism-based; conditions: in vivo
In short: (§2)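 SD rats given 5 mg/kg intravenously, n = 3; pharmacokinetic parameters derived from plasma concentrations.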

[14] = AUC (0 to infinity) in Sprague-Dawley rat at 5 mg/kg, iv administered as single dose by LC-MS/MS analysis; type: ADME, organism-based; design: dose 5 mg/kg, time infinity, route intravenous; conditions: in vivo; in short: as §2
[15] = Apparent volume of distribution in Sprague-Dawley rat at 5 mg/kg, iv administered as single dose by LC-MS/MS analysis; type: ADME, organism-based; conditions: in vivo, read-out: Vz; in short: as §2
[16] = Clearance in Sprague-Dawley rat at 5 mg/kg, iv administered as single dose by LC-MS/MS analysis; type: ADME, organism-based; conditions: in vivo; in short: as §2
[17] = MRT (0 to t) in Sprague-Dawley rat at 5 mg/kg, iv administered as single dose by LC-MS/MS analysis; type: ADME, organism-based; conditions: in vivo
[18] = MRT (0 to infinity) in Sprague-Dawley rat at 5 mg/kg, iv administered as single dose by LC-MS/MS analysis; type: ADME, organism-based; conditions: in vivo
[19] = Half life in Sprague-Dawley rat at 30 mg/kg, po by LC-MS/MS analysis; type: ADME, organism-based; conditions: in vivo
[20] = AUC (0 to t) in Sprague-Dawley rat at 30 mg/kg, po by LC-MS/MS analysis; type: ADME, organism-based; conditions: in vivo
[21] = Drug uptake in Sprague-Dawley rat plasma at 30 mg/kg, po after 1 hr by LC-MS/MS analysis; type: ADME, organism-based
In short: (§3)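 SD rats, single oral gavage 30 mg/kg, n = 3; plasma and brain drug levels taken 1 h after dosing, measured by LC-MS/MS.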

[22] = Drug uptake in Sprague-Dawley rat brain at 30 mg/kg, po after 1 hr by LC-MS/MS analysis; type: ADME, organism-based; conditions: read-out: Drug uptake; in short: as §3
Mus musculus [23] = assay: Toxicity in double APP/PS1 transgenic Alzheimer's disease mouse model assessed as diarrhea at 30 mg/kg/day, po for 80 days; type: organism-based; conditions: in vivo, 1920 h
In short: (§4)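 APP/PS1 double-transgenic mice, six months old, dosed by intragastric infusion at 30 mg/kg/day in 0.5% CMC-Na for 80 consecutive days (n = 10). Vehicle mice and wild-type C57BL/6 mice received blank 0.5% CMC-Na. Body weight tracked daily; diarrhoea, emesis-like behaviour and mortality monitored. At sacrifice, brain, subcutaneous layer, stomach, intestines, heart, lung, liver, spleen, kidneys and other organs examined for expansion or carcinogenicity.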

Mus musculus [24] = assay: Cognition enhancement activity in double APP/PS1 transgenic Alzheimer's disease mouse model assessed as time spent in correct quadrant at 30 mg/kg/day, po for 80 days by Morris water maze test (reference value: 20.6 +/- 4.4 sec); type: functional
In short: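 APP/PS1 mice, six months old, gavaged 30 mg/kg/day in 0.5% CMC-Na for 80 days. Probe trial was a single 90 s free swim with the platform absent; effective region is twice the platform diameter. n = 10, mean ± SD, two-way ANOVA.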

Mus musculus [25] = assay: Toxicity in double APP/PS1 transgenic Alzheimer's disease mouse model assessed as brain expansion at 30 mg/kg/day, po for 80 days; type: organism-based; conditions: in vivo, 1920 h; in short: as §4
Mus musculus [26] = assay: Toxicity in double APP/PS1 transgenic Alzheimer's disease mouse model assessed as carcinogenicity in heart at 30 mg/kg/day, po for 80 days; type: organism-based; conditions: in vivo, 1920 h; in short: as §4
Mus musculus [27] = assay: Toxicity in double APP/PS1 transgenic Alzheimer's disease mouse model assessed as carcinogenicity in spleen at 30 mg/kg/day, po for 80 days; type: organism-based; conditions: in vivo, 1920 h; in short: as §4
Mus musculus [28] = assay: Toxicity in double APP/PS1 transgenic Alzheimer's disease mouse model assessed as carcinogenicity in kidneys at 30 mg/kg/day, po for 80 days; type: organism-based; conditions: in vivo, 1920 h; in short: as §4
Mus musculus [29] = assay: Antialzheimer activity in double APP/PS1 transgenic Alzheimer's disease mouse model assessed as reduction in amyloid beta burden at 30 mg/kg/day, po for 80 days by immunochemical staining-based analysis relative to control; type: functional; design: scale not given: the % may be the effect or the level left
In short: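 APP/PS1 mice gavaged 30 mg/kg/day for 80 days (n = 10). Coronal sections immunostained with mOC64 anti-Aβ antibody; plaque burden is the percent area of a half coronal hemisphere.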

Mus musculus [30] = assay: Toxicity in C57BL/6 mouse assessed as macroscopic abnormalities of liver at 677 to 2000 mg/kg, ig after 14 consecutive days; type: organism-based; conditions: in vivo, po

| SMILES | K [1] [min⁻¹] | Activity (Mus musculus [2]) | Activity (Mus musculus [3]) | Activity (Mus musculus [4]) | Activity (Mus musculus [5]) | Activity (Mus musculus [6]) | Activity (Mus musculus [7]) | Activity (Mus musculus [8]) | Activity (Mus musculus [9]) | Activity (Mus musculus [10]) [%] | Activity (Mus musculus [11]) [%] | Activity (Mus musculus [23]) | Time (Mus musculus [24]) [s] | Activity (Mus musculus [25]) | Activity (Mus musculus [26]) | Activity (Mus musculus [27]) | Activity (Mus musculus [28]) | Activity (Mus musculus [29]) | Activity (Mus musculus [30]) | further results |
| --- | --- | --- | --- | --- | --- | --- | --- | --- | --- | --- | --- | --- | --- | --- | --- | --- | --- | --- | --- | --- |
| Cl.Oc1ccc2[nH]c(-c3ccc4c(Cl)cc(Cl)c(O)c4n3)cc2c1 | 0.00593 | Non-Toxic | Non-Toxic | Non-Toxic | Non-Toxic | Non-Toxic | Non-Toxic | Non-Toxic | Non-Toxic | 50.1 | 21.1 | Non-Toxic | 27.4 | Non-Toxic | Non-Toxic | Non-Toxic | Non-Toxic | <=54% | Non-Toxic | C0 [12]: 4930 ng/mL; AUC(0-t) [13]: 2110 ng·h/mL; AUC(0-inf) [14]: 2120 ng·h/mL; Vd [15]: 2.49 L/kg; clearance [16]: 39.3 mL/min/kg; MRT last [17]: 22.8 min; MRT inf [18]: 24.6 min; half-life [19]: 215 min; AUC(0-t) [20]: 1500 ng·h/mL; concentration at 1 h [21]: 902 ng/g; concentration at 1 h [22]: 579 ng/g |
| Cl.Oc1c(Cl)cc(Cl)c2ccc(-c3cc4cc5c(cc4[nH]3)OCO5)nc12 | 0.00178 | Non-Toxic | Non-Toxic | Non-Toxic | Non-Toxic | Non-Toxic | Non-Toxic | Non-Toxic | Non-Toxic | 49.8 | 14.6 | Non-Toxic | 24 | Non-Toxic | Non-Toxic | Non-Toxic | Non-Toxic | 26% | Non-Toxic |  |
